The record followed here is ChEMBL document CHEMBL1127825, “Synthesis and in vitro evaluation of 9-anilino-3,6-diaminoacridines active against a multidrug-resistant strain of the malaria parasite Plasmodium falciparum” (J Med Chem, 1994).

The test system of data set [1] is Plasmodium falciparum. Briefly: Inhibitory concentration against Plasmodium falciparum D6 infected erythrocytes. It counts as functional, organism-based.
Data set [2] concerns Plasmodium falciparum. Nature of the data set: Minimum inhibitory concentration (IC90) against Plasmodium falciparum K1 infected erythrocytes.
The subject of data set [3] is Plasmodium falciparum. Briefly: Inhibitory concentration against Plasmodium falciparum W2 infected erythrocytes. The format is functional, organism-based.
A further data set deals with Jurkat. Briefly: Concentration required to reduce growth of human jurkat leukemia cells to 50% of control cultures, determined using a 72 hr continuous exposure. It counts as functional, cell-based. In short, it runs like this:
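Human Jurkat leukemia cells given continuous drug exposure for 72 h, then counted on a hemocytometer. IC50 is the concentration that cuts cell growth to 50% of untreated controls. Values are means of at least two independent determinations, with variation typically ±15%.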

Data set [4] deals with Plasmodium falciparum. Briefly: (§1) Inhibitory concentration against Plasmodium falciparum K1 infected erythrocytes. The format is functional, organism-based. A digest of the protocol: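 Chloroquine- and pyrimethamine-resistant K1 strain in infected erythrocyte suspensions (0.5% initial parasitemia), exposed to drug for 24 h at 37 °C. Read-out: [3H]hypoxanthine incorporation into parasites. IC50 in μM is the concentration that reduces incorporation to 50% of untreated controls.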

Data set [5] has as its system Plasmodium falciparum. Briefly: Inhibitory concentration IC50 against Plasmodium falciparum K1 by [3H]hypoxanthine uptake over 24 hr. The format is functional, organism-based. In short, it runs like this:
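K1 strain of P. falciparum (chloroquine- and pyrimethamine-resistant) in infected erythrocyte suspensions at 0.5% initial parasitemia, exposed to drug for 24 h at 37 °C. Read-out is [3H]hypoxanthine incorporation into parasites. IC50 is the concentration giving 50% inhibition relative to untreated controls.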

Data set [6] addresses T1, DNA topoisomerase 2 (Plasmodium falciparum K1) (UniProt P41001).
T1 sequence (whole entry): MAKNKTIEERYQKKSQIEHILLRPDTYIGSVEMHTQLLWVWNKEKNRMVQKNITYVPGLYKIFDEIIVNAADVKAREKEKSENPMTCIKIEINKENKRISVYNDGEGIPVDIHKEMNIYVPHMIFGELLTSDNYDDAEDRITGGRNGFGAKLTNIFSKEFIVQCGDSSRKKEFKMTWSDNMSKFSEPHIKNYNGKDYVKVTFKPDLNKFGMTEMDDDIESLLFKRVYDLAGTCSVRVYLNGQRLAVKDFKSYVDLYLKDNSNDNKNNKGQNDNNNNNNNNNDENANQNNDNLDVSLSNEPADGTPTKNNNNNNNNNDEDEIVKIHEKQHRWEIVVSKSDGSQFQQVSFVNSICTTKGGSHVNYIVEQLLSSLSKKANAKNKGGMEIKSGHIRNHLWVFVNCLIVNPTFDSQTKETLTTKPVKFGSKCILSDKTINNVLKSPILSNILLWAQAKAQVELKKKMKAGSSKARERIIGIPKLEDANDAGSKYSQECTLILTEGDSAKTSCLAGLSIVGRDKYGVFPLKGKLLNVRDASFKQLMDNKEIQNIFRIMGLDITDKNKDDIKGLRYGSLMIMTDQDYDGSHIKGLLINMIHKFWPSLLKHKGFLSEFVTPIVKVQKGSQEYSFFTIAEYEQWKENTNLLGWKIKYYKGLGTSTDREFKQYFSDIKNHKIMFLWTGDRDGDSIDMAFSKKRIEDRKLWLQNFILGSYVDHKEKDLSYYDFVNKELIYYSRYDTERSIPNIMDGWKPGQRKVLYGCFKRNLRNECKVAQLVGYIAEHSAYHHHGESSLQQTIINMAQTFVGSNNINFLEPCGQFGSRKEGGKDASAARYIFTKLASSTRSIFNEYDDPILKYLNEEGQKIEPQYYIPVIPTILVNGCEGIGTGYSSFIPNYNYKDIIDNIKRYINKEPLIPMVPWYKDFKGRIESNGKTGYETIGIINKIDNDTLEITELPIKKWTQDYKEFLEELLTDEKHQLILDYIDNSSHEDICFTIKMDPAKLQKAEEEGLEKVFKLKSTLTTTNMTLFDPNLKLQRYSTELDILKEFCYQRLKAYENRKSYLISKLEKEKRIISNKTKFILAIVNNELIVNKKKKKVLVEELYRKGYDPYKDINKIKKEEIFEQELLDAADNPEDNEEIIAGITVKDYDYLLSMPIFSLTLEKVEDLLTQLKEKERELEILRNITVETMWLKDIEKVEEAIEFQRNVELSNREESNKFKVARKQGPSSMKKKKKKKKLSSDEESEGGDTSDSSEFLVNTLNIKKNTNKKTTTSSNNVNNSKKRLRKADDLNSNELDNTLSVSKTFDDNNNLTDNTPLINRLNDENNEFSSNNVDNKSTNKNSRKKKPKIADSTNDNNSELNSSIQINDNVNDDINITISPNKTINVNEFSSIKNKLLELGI
Nature of the data set: Minimum inhibitory concentration required to completely inhibit topoisomerase II activity from Plasmodium falciparum was determined using P4 DNA […] assay.

The nature of data set [7]: In vitro therapeutic index value is the ratio between IC50 values of [J] and [P]. The format is cell-based. The following applies: human, Jurkat cells; read-out: TI.
The target of data set [8] is DNA topoisomerase II (Homo sapiens) (UniProt P11388+Q02880). Nature of the data set: Minimum inhibitory concentration required to completely inhibit topoisomerase II activity from jurkat human leukemia cells was determined using P4 DNA unknotting assay. A digest of the protocol:
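Enzyme is a partially purified topoisomerase II extract from midlog Jurkat cells, made by sonication in Tris pH 8/KCl/MgCl2/EGTA buffer with protease inhibitors, then PEG/KCl precipitation. Extract is diluted to a set P4 DNA unknotting activity. Proteinase K method scores unknotting and linearization of phage P4 DNA on 0.7% agarose gels stained with ethidium bromide. MIC is the concentration giving complete inhibition.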

The subject of data set [9] is Plasmodium falciparum. Described as §1. The format is functional.
In data set [10] the test system is Plasmodium falciparum. Briefly: Minimum inhibitory concentration (IC90) against Plasmodium falciparum K1 infected erythrocytes. The source holds these as a separate data set.

Converted amounts (≈) assume the structure as drawn.

In turn, `OC(c1cc(C(F)(F)F)nc2c(C(F)(F)F)cccc12)C1CCCCN1` (stereo not drawn) [MEFLOQUINE] displayed an IC50 with Plasmodium falciparum [1] of 17 nM. For the same molecule, the 90% effect level in the data set with Plasmodium falciparum [2] (IC90) was put at 70 nM.

`C[C@@H]1CC[C@H]2[C@@H](C)C(=O)O[C@@H]3O[C@@]4(C)CC[C@@H]1[C@]32OO4` [ARTEMISININ]: the IC50 in the data set on Plasmodium falciparum [1] amounted to 13 nM; with Plasmodium falciparum [3], 12 nM.

Regarding `Nc1ccc(Nc2c3ccc(N)cc3nc3cc(N)ccc23)cc1`, the IC50 in the data set on Jurkat came to 15000 nM; in the data set on Plasmodium falciparum [1], 33 nM; in the data set on Plasmodium falciparum [4] it was 25 nM; in the data set on Plasmodium falciparum [3], 37 nM; in the data set on Plasmodium falciparum [5] it was 25 nM. Also, the MIC turned out to be 10 µM (≈ 3.15 µg/mL) in data set [6] and 20 µM (≈ 6.31 µg/mL) in [8]. The selectivity ratio in [7] was 600.

As for `COc1ccc2nc3cc(Cl)ccc3c(Nc3cc(CN4CCCC4)c(O)c(CN4CCCC4)c3)c2n1` [PYRONARIDINE], the IC50 in the data set with Jurkat was found to be 4000 nM; in the data set on Plasmodium falciparum [1], 1 nM; in the data set on Plasmodium falciparum [3], 0.8 nM; with Plasmodium falciparum [5], 2.7 nM; in the data set on Plasmodium falciparum [9], 27 nM. Besides, the selectivity ratio in data set [7] is 1480.

In turn, `CCN(CC)CCCC(C)Nc1ccnc2cc(Cl)ccc12` (stereo not drawn) [CHLOROQUINE] returned an IC50 in the data set on Plasmodium falciparum [9] of 250 nM.

For the molecule `C=C[C@H]1CN2CC[C@H]1C[C@H]2[C@H](O)c1ccnc2ccc(OC)cc12` [QUININE], the IC50 in the data set with Plasmodium falciparum [1] was found to be 48 nM; in the data set with Plasmodium falciparum [3] it was 100 nM. The molecule further registered a concentration for an effect of 90% (IC90) with Plasmodium falciparum [10] of 300 nM.

As for `CN(C)c1ccc(Nc2c3ccc(N)cc3nc3cc(N)ccc23)cc1`, the IC50 with Jurkat is 6000 nM; with Plasmodium falciparum [1], 63 nM; with Plasmodium falciparum [4] it was 34 nM; in the data set with Plasmodium falciparum [3], 118 nM; in the data set on Plasmodium falciparum [5] it was 34 nM. Moreover, the MIC in data set [6] turned out to be 12.5 µM (≈ 4.29 µg/mL); in data set [8] it was 20 µM (≈ 6.87 µg/mL). Further, in [7], the selectivity ratio was determined as 176.

With `CN(C)Cc1ccc(Nc2c3ccc(N)cc3nc3cc(N)ccc23)cc1`, the IC50 in the data set on Jurkat is above 20000 nM; in the data set with Plasmodium falciparum [1], 113 nM; in the data set on Plasmodium falciparum [4], 40 nM; in the data set with Plasmodium falciparum [3] it was 277 nM; in the data set with Plasmodium falciparum [5], 40 nM. Further, the MIC in data set [6] stood at 50 µM (≈ 17.9 µg/mL); in [8], 20 µM (≈ 7.15 µg/mL). For the same molecule, in [7], the selectivity ratio was above 500.

For the molecule `CS(=O)(=O)Nc1ccc(Nc2c3ccc(N)cc3nc3cc(N)ccc23)cc1`, the IC50 is 1000 nM with Jurkat and 30 nM in the data set with Plasmodium falciparum [5]. The results for the MIC in data set [6] and in data set [8] were 6 µM (≈ 2.36 µg/mL) and 10 µM (≈ 3.93 µg/mL), respectively. Also, in data set [7], the selectivity ratio was 33.

For the molecule `[N-]=[N+]=Nc1ccc2c(Nc3ccc(C(N)=O)cc3)c3ccc(N=[N+]=[N-])cc3nc2c1`, the IC50 in the data set with Jurkat stood at 1500 nM; with Plasmodium falciparum [5] it was 60 nM. Also, the MIC in [6] is 50 µM (≈ 19.8 µg/mL); in data set [8], above 100 µM. The selectivity ratio in [7] was 25.

On to `Nc1ccc2c(Nc3ccc(O)cc3)c3ccc(N)cc3nc2c1`, for which the IC50 in the data set on Jurkat was 10000 nM; with Plasmodium falciparum [5], 50 nM. In addition, the figures for the MIC in [6] and in data set [8] were 6 µM (≈ 1.9 µg/mL) and 20 µM (≈ 6.33 µg/mL), respectively. In [7], the selectivity ratio is 200.
